Consider two compounds from PMC7781011 (Journal of Inflammation Research, 2020).

Series [1] concerns the target T1, human COX-1 (Homo sapiens, UniProt P23219). Kind of series: Binding assay using isothermal titration calorimetry. The procedure, abridged: (§1)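 Serial injections of test compound (up to 1 mM) into enzyme-containing cell at 1 mM protein, both dissolved in PBS and degassed before use. Titration continued until heat signal approached zero at saturation. Isotherm fitted to obtain dissociation constant KD.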
On the technique in general: ITC needs no label: the signal is the heat of the interaction.

The target in series [2] is T1, human COX-1. Kind of series: Circular dichroism, change in secondary structure. The conditions noted are these: CD, Human COX-1, LFA-9 10 µM. In a few lines: (§2)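 Native and compound-treated (0.1–10 µM) enzymes in PBS pH 7.4 at final protein 200 µM. CD spectra corrected by subtracting buffer blanks. Percent change in secondary structure (α-helix, β-sheet) calculated with the CAPITO analysis server.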
A general note: Circular dichroism is the unequal absorption of left and right circularly polarised light.

Another series concerns the target T2, human mPGES-1 (Homo sapiens, UniProt O14684).
T2 sequence (O14684 1-152): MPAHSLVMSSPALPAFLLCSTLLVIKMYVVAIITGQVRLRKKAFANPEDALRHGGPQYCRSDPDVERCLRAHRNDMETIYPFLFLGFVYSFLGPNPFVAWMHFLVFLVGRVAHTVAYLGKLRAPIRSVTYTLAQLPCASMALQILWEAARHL
Kind of series: Cell-free mPGES-1 assay. The format is biochemical. In a few lines: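 Enzyme in 15 mM Tris-HCl pH 7.4 with 1 mM GSH, preincubated 20 min with compound (0.1–100 µM); plate held 15 min at 20°C. PGH2 (final 2.8 µM) added, 45 s at room temperature, then stopped with SnCl2 in 1N HCl. PGE2 by ELISA, in triplicate, % inhibition versus untreated. Human enzyme from E. coli or commercial; mouse enzyme from vas deferens/seminal vesicles. IC50 by four-parameter nonlinear regression.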

Another series has as its target T3, rat mPGES-1 (Rattus norvegicus, UniProt Q9JHF3).
T3 sequence (Q9JHF3 1-153): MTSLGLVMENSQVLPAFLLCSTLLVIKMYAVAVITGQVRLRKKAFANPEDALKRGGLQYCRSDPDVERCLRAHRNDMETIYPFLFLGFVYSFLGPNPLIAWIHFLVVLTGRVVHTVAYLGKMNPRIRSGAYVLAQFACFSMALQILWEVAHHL
The experiment in a line: Binding assay using isothermal titration calorimetry. The procedure, abridged:
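Rat mPGES-1 isolated from vas deferens and seminal vesicles. Compound (up to 1 mM) and protein (1 mM) dissolved in PBS and degassed. Serial compound injections made into enzyme cell. KD derived by fitting the binding isotherm.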

A short description of series [3]: In vitro metabolic stability in activated liver S9 fraction. The series is classed as in vitro ADME. The settings on record: mouse liver S9 fraction activated with NADPH, UDPGA, GSH, PAPS; 500 µM. In a few lines: (§3)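 Mouse or rat liver S9 fraction isolated and activated with NADPH, UDPGA, GSH and PAPS before compound addition. Samples taken at 0, 15, 30, 45 and 60 min. Compound extracted with acetonitrile and quantified by reversed-phase HPLC with PDA detection. Percent remaining calculated from peak areas at 0 and 60 min.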

Series [4] deals with normal colonocytes of rats. Kind of series: MTT assay. The format is cell-based, rat. The settings on record: 0.1–100 µM, 24 hours. The procedure, abridged:
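Normal rat colonocytes exposed 24 h to compound (0.1–100 µM), then MTT reagent for 2 h at 37°C. Formazan dissolved in DMSO, absorbance read at 570 nm with 620 nm reference. Three independent experiments, expressed as percent viability.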
(In general: Tetrazolium dyes change colour on reduction, which living cells bring about.)

In series [5] the target is T4, human 5-LOX (Homo sapiens, UniProt P09917).
T4 sequence (P09917 1-674): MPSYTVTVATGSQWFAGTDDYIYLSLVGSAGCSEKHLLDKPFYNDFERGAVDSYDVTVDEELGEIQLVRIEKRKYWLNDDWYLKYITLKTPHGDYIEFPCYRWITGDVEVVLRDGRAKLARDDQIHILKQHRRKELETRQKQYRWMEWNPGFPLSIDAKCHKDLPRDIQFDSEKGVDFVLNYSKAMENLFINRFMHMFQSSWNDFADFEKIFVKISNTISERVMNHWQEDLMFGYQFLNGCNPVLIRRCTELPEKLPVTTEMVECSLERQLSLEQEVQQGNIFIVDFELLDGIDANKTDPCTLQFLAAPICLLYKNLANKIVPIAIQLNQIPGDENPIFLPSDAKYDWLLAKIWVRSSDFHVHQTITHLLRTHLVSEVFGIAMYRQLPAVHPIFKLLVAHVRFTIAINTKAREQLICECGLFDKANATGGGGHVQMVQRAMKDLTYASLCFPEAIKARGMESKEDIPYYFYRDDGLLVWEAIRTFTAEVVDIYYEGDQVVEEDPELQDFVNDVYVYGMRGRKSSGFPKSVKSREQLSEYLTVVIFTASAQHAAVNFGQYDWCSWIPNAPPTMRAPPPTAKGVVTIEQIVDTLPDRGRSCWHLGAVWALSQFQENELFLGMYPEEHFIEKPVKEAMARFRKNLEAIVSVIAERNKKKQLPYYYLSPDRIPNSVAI
The experiment in a line: Circular dichroism, change in secondary structure. The settings on record: CD. In a few lines:
as §2

Series [6] in a line: In vitro metabolic stability in activated liver S9 fraction. The format is in vitro ADME. The conditions noted are these: rat liver S9 fraction activated with NADPH, UDPGA, GSH, PAPS; 500 µM. In a few lines:
as §3

For series [7], the system named is CD68-positive inflammatory cell infiltration and TNF-α expression in paw tissue. Kind of series: Immunofluorescence and immunoblot analysis of carrageenan-injected paw tissue. The format is in vivo. The conditions noted are these: rat, 400 ppm, compared to the untreated control. In a few lines: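 Paw tissue: 4-µm FFPE sections, citrate pH 6.0 epitope retrieval (99°C, 30 min). Blocked with serum/BSA 40 min. Alexa700-CD68 (1:50) and TNF-α (1:100) overnight at 4°C, Alexa488 secondary for TNF-α. Confocal imaging, stained cells counted by image analysis. Immunoblot: 20 µg protein, 12% SDS-PAGE, PVDF. CD68 and TNF-α (1:100), HRP secondary, ECL, β-actin loading control.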

The target in series [8] is T1, human COX-1. The experiment in a line: Cell-free fluorometric COX-1 assay. The series is classed as biochemical.
The target in series [9] is T4, human 5-LOX. Kind of series: Cell-free fluorometric 5-LOX assay. The conditions noted are these: IC50 5-LOX. The format is biochemical.
Series [10] has as its target T4, human 5-LOX. The experiment in a line: Binding assay using isothermal titration calorimetry. In a few lines: as §1

Structures are written as SMILES. pIC50, pKd: −log10 of the molar value. Read-outs that look alike come from different tables or passages of the source. Bounds are passed on as bounds.

T1 sequence (P23219 24-599): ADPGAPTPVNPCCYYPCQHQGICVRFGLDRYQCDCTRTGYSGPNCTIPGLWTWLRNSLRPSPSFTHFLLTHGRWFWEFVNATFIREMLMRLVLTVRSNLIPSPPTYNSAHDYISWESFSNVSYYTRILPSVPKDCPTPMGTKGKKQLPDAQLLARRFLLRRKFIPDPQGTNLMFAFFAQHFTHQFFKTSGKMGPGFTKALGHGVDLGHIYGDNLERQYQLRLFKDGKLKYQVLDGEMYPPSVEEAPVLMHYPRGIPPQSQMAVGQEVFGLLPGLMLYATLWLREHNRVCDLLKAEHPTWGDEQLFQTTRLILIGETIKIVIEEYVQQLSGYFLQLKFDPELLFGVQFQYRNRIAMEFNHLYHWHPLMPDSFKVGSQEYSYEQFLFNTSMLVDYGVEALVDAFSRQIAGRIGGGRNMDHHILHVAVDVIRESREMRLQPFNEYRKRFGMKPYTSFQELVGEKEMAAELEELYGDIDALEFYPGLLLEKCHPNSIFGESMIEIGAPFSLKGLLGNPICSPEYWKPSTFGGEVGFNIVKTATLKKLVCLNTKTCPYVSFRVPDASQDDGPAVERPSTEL

Regarding `CC1(C)Cc2c(-c3ccccc3)c(-c3ccc(Cl)cc3)c(CC(=O)NCC(=O)O)n2C1` [LFA-9, 2-[[2-[2-(4-chlorophenyl)-6,6-dimethyl-1-phenyl-5,7-dihydropyrrolizin-3-yl]acetyl]amino]acetic acid], the pKd was below 3.00 at human COX-1 [1]; 5.48 on rat mPGES-1; 4.74 at human 5-LOX [10]; 3.68 at human 5-LOX [10] (read-out: KD (KD2), ITC, Human 5-LOX, sequential binding sites, second site). Moreover, the “Change in Secondary Structure” value at human COX-1 [2] is reported as “No change in secondary structure”. Besides, the pIC50 is 6.06 against human mPGES-1 and 5.56 at human 5-LOX [9]. Also, the “LFA-9 remaining after 60-minutes incubation” value was 96.1% in series [3] and 98.3% in series [6]. Further, in series [4], the “cytotoxicity to normal rat colonic epithelial cells” value is on record as “no cytotoxicity”. Further, at human 5-LOX [5] (5-LOX, LFA-9 at 0.1 µM), the “unfolding of α-helix of 5-LOX” value is given as 8.7%. The “unfolding of β-sheets of 5-LOX” value on human 5-LOX [5] (5-LOX, LFA-9 at 0.1 µM) was 1%. Also, the “Change in Secondary Structure: unfolding in α-helix” value on human 5-LOX [5] (Human 5-LOX, LFA-9 0.12 µM) was 8.7%. On human 5-LOX [5] (Human 5-LOX, LFA-9 0.12 µM), the “Change in Secondary Structure: unfolding in β-sheets” value is on record as 1%. For the same compound, the “CD68-positive inflammatory cell infiltration in paw tissue” value in series [7] is reported as “significantly decreased”. In series [7], the “expression of TNF-α in paw tissue” value is reported as “significantly decreased”. Besides, the “inhibition of COX-1 activity” value at human COX-1 [8] (cell-free, human, up to the tested range of 1 mM) is given as “did not show inhibition”.
With `CC1(C)Cc2c(-c3ccccc3)c(-c3ccc(Cl)cc3)c(CC(=O)O)n2C1` [Licofelone, reference compound], the pIC50 on human mPGES-1 is 4.85; at human COX-1 [8], 5.78; at human 5-LOX [9], 5.67.

Usually pKd stands for the negative decadic logarithm of the Kd, by convention in mol/L. As a reminder, the pIC50 is −log10 of the IC50, conventionally taken in molar units. The low end stands for a high IC50, the high end for a low IC50.
